Results published in ChEMBL document CHEMBL1811918, “Sesquiterpene and norsesquiterpene derivatives from Sanicula lamelligera and their biological evaluation” (J Nat Prod, 2011).
Residues, ends and D or L forms follow the SMILES beside them. *: point of attachment. Cbz = O=C(OCc1ccccc1)*

Legend:
[1] = Cytotoxicity against human C8166 cells after 3 days by MTT assay; format: cell-based
Procedure, shortened: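 C8166 cells were seeded in triplicate with or without a concentration series and held at 37 C for 3 days, with compound-free wells as negative control. Viable cells were quantified by MTT absorbance at 595/630 nm. CC50, the 50% reduction in viable cells, was taken from the dose–response curve.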

[2] = Therapeutic index, ratio of CC50 for human C8166 cells to EC50 for Human immunodeficiency virus 1 3B infected in human C8166 cells; format: cell-based; conditions: read-out: Ratio CC50/EC50
Procedure, shortened: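 Ratio of CC50 (MTT viability of uninfected C8166 cells, 3 days, 37 C) to EC50 (syncytium counts in HIV-1 IIIB-infected C8166 cells, 3 days, 37 C).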

[3] = system: Human immunodeficiency virus 1; assay: Antiviral activity against Human immunodeficiency virus 1 3B infected in human C8166 cells assessed as numbers of syncytia after 3 days by MTT assay; format: functional, organism-based; conditions: C8166, 72 h
Procedure, shortened: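 Compounds at various concentrations were added to C8166 cells (8 × 10^5/mL) infected with HIV-1 IIIB and incubated at 37 C for 3 days. The cytopathic effect was scored by counting syncytia, with AZT as positive control. EC50 came from the percentage of syncytial cells relative to the infected untreated control.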

HL-60 = assay: Cytostatic activity against human HL60 cells after […] by MTT assay; format: functional, cell-based
Procedure, shortened: (§1)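 MTT viability in human tumor lines exposed to a concentration series for 48 h. Adherent cells were allowed to attach for 12 h before dosing. Suspension cells were seeded immediately before dosing at (1–2) × 10^5 cells/mL. DMSO wells served as negative control and DDP (cisplatin) as positive control. IC50 was calculated from viability.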

SW480 = assay: Cytostatic activity against human SW480 cells after […] by MTT assay; format: functional, cell-based; procedure, shortened: as §1
[4] = system: Human immunodeficiency virus 1; assay: Antiviral activity against Human immunodeficiency virus 1 3B infected in human C8166 cells assessed as numbers of syncytia after 3 days by syncytium counting; conditions: C8166, 72 h
SMMC-7721 = assay: Cytostatic activity against human SMMC7721 cells after […] by MTT assay; format: functional, cell-based; procedure, shortened: as §1
A549 = assay: Cytostatic activity against human A549 cells after […] by MTT assay; format: functional, cell-based; procedure, shortened: as §1
MCF7 = assay: Cytostatic activity against human MCF7 cells after […] by MTT assay; format: functional, cell-based; procedure, shortened: as §1
RAW264.7 = assay: Antiinflammatory against mouse RAW264.7 cells assessed as inhibition of LPS-induced nitric oxide production; format: functional, cell-based
Procedure, shortened: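 Nitric oxide production was measured in LPS-stimulated RAW 264.7 macrophages, with DMSO wells as negative control and MG-132 as positive control. IC50 was derived.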

## Cc1cn([C@H]2C[C@H](N=[N+]=[N-])[C@@H](CO)O2)c(=O)[nH]c1=O [ZIDOVUDINE]
[1]
  CC50 at 72 h: 4070 µM
[2]
  selectivity ratio: 214000
[3]
  EC50: 0.0045 µM

## C=C(C)[C@@H]1CC[C@@]2(C)[C@H](O)CC[C@@](C)(O)[C@@H]2C1 [CYPERUSOL C]
HL-60
  IC50: > 64.4 µM
[1]
  CC50 at 72 h: > 420 µM
SW480
  IC50: > 64.4 µM
[2]
  selectivity ratio: > 2.8
[4]
  EC50: 150 µM
SMMC-7721
  IC50: > 64.4 µM
A549
  IC50: > 64.4 µM
MCF7
  IC50: > 64.4 µM
RAW264.7
  IC50: > 64.4 µM

## CC(C)[C@H]1CC[C@@]2(C)[C@@H]1[C@@H]1O[C@]1(CO)CC[C@@H]2O [SANICULAMOID B]
HL-60
  IC50: > 64.4 µM
[1]
  CC50 at 72 h: 358 µM
SW480
  IC50: > 64.4 µM
[2]
  selectivity ratio: 2.9
[4]
  EC50: 126 µM
SMMC-7721
  IC50: > 64.4 µM
A549
  IC50: > 64.4 µM
MCF7
  IC50: > 64.4 µM
RAW264.7
  IC50: > 64.4 µM

## CC(=O)C=C=C1C(C)(C)C[C@H](O)C[C@@]1(C)O[C@@H]1O[C@H](CO)[C@@H](O)[C@H](O)[C@H]1O [CITROSIDE B]
HL-60
  IC50: > 64.4 µM
[1]
  CC50 at 72 h: > 259 µM
SW480
  IC50: > 64.4 µM
[4]
  EC50: > 259 µM
SMMC-7721
  IC50: > 64.4 µM
A549
  IC50: > 64.4 µM
MCF7
  IC50: > 64.4 µM
RAW264.7
  IC50: > 64.4 µM

## C=C1CC[C@H](O)[C@@]2(C)CC[C@@H]([C@@H](O)C(C)C)[C@H]12
HL-60
  IC50: > 64.4 µM
[1]
  CC50 at 72 h: 398 µM
SW480
  IC50: > 64.4 µM
[2]
  selectivity ratio: 2.4
[4]
  EC50: 167 µM
SMMC-7721
  IC50: > 64.4 µM
A549
  IC50: > 64.4 µM
MCF7
  IC50: > 64.4 µM
RAW264.7
  IC50: > 64.4 µM

## C=C1CC[C@@H](O)[C@]2(C)CC[C@@](O)(C(C)C)C[C@@H]12
HL-60
  IC50: > 64.4 µM
[1]
  CC50 at 72 h: > 420 µM
SW480
  IC50: > 64.4 µM
[4]
  EC50: > 420 µM
SMMC-7721
  IC50: > 64.4 µM
A549
  IC50: > 64.4 µM
MCF7
  IC50: > 64.4 µM
RAW264.7
  IC50: > 64.4 µM

## C=C1CC[C@@H](O)[C@@]2(C)CC[C@H](C(C)C)[C@@H](O)[C@H]12
HL-60
  IC50: 31.1 µM
[1]
  CC50 at 72 h: 68.1 µM
SW480
  IC50: 37 µM
[2]
  selectivity ratio: 2.1
[4]
  EC50: 31.9 µM
SMMC-7721
  IC50: 32.4 µM
A549
  IC50: 41.6 µM
MCF7
  IC50: 35.3 µM
RAW264.7
  IC50: 28.1 µM

## C=C1CC[C@H]2[C@@H]([C@@H]3[C@@H]1CC[C@@]3(C)O)C2(C)C
HL-60
  IC50: > 64.4 µM
[1]
  CC50 at 72 h: 170 µM
SW480
  IC50: > 64.4 µM
[2]
  selectivity ratio: 1.6
[4]
  EC50: 104 µM
SMMC-7721
  IC50: > 64.4 µM
A549
  IC50: > 64.4 µM
MCF7
  IC50: > 64.4 µM
RAW264.7
  IC50: > 64.4 µM

## CC(C)(O)[C@H]1C[C@H]2[C@H](CC[C@@]2(C)O)[C@](C)(O)C[C@@H]1O [SANICULAMOID C]
HL-60
  IC50: > 64.4 µM
[1]
  CC50 at 72 h: > 368 µM
SW480
  IC50: > 64.4 µM
[4]
  EC50: > 368 µM
SMMC-7721
  IC50: > 64.4 µM
A549
  IC50: > 64.4 µM
MCF7
  IC50: > 64.4 µM
RAW264.7
  IC50: > 64.4 µM

## CC(=O)CC[C@@H](C(C)C)[C@@H]1[C@H]2CCC(=O)[C@H]21 [SANICULAMOID D]
HL-60
  IC50: > 64.4 µM
[1]
  CC50 at 72 h: > 450 µM
SW480
  IC50: > 64.4 µM
[2]
  selectivity ratio: > 2.3
[4]
  EC50: 196 µM
SMMC-7721
  IC50: > 64.4 µM
A549
  IC50: > 64.4 µM
MCF7
  IC50: > 64.4 µM
RAW264.7
  IC50: > 64.4 µM

## CC(C)C[C@@H](C=O)NC(=O)[C@H](CC(C)C)NC(=O)[C@H](CC(C)C)NC(=O)OCc1ccccc1 [MG-132] (Cbz-Leu-Leu-Leu-aldehyde)
RAW264.7
  IC50: 0.439 µM

## CC(C)C1=C[C@@H]2[C@H](CC[C@@]2(C)O)[C@@](C)(O)CC1 [GUAIANEDIOL]
HL-60
  IC50: > 64.4 µM
[1]
  CC50 at 72 h: > 420 µM
SW480
  IC50: > 64.4 µM
[4]
  EC50: > 420 µM
SMMC-7721
  IC50: > 64.4 µM
A549
  IC50: > 64.4 µM
MCF7
  IC50: > 64.4 µM
RAW264.7
  IC50: > 64.4 µM

## CC(C)[C@H]1CC[C@@]2(C)[C@@H]1[C@H]1O[C@@H]2CC[C@@H]1C(=O)O [SANICULAMOID A1]
HL-60
  IC50: > 64.4 µM
[1]
  CC50 at 72 h: 195 µM
SW480
  IC50: > 64.4 µM
[2]
  selectivity ratio: 1.2
[4]
  EC50: 162 µM
SMMC-7721
  IC50: > 64.4 µM
A549
  IC50: > 64.4 µM
MCF7
  IC50: > 64.4 µM
RAW264.7
  IC50: > 64.4 µM

## C[C@H](/C=C/[C@]12O[C@@]1(C)C[C@@H](O)CC2(C)C)O[C@@H]1O[C@H](CO)[C@@H](O)[C@H](O)[C@H]1O [PHLOMUROSIDE]
HL-60
  IC50: > 64.4 µM
[1]
  CC50 at 72 h: > 258 µM
SW480
  IC50: > 64.4 µM
[4]
  EC50: > 258 µM
SMMC-7721
  IC50: > 64.4 µM
A549
  IC50: > 64.4 µM
MCF7
  IC50: > 64.4 µM
RAW264.7
  IC50: > 64.4 µM

## CC(=O)/C=C/[C@@]1(O)C(C)=CC(=O)CC1(C)C
HL-60
  IC50: > 64.4 µM
[1]
  CC50 at 72 h: > 450 µM
SW480
  IC50: > 64.4 µM
[4]
  EC50: > 450 µM
SMMC-7721
  IC50: > 64.4 µM
A549
  IC50: > 64.4 µM
MCF7
  IC50: > 64.4 µM
RAW264.7
  IC50: > 64.4 µM

## C=C1CC[C@@H](O)[C@]2(C)CC[C@H](CC(C)(C)O)[C@@H]12
HL-60
  IC50: > 64.4 µM
[1]
  CC50 at 72 h: > 420 µM
SW480
  IC50: > 64.4 µM
[4]
  EC50: > 420 µM
SMMC-7721
  IC50: > 64.4 µM
A549
  IC50: > 64.4 µM
MCF7
  IC50: > 64.4 µM
RAW264.7
  IC50: > 64.4 µM
